Experiments:
Conditions in all cases: Cricetulus griseus
V79 [1] = assay: Glutathione peroxidase activity in V79 cells at 100 uM expressed as fold induction of GPx activity to control value; format: cell-based
Outline: (§1)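 V79 cells (5.0×10^5 per flask) adhered overnight, then exposed 48 h to compound in complete medium (pH 7–7.5), followed by 24 h in fresh medium. Cells were sonicated in Tris-HCl (50 mM, pH 7.5, EDTA, 2-mercaptoethanol) and centrifuged. Supernatant GPx was read as NADPH loss at 340 nm over 3 min with tert-butyl hydroperoxide, normalised to Bradford protein (N = 9), and given as fold over untreated control.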

V79 [2] = assay: Cytotoxicity activity against V79 cells; format: functional, cell-based
Outline: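 V79 cells kept in D-MEM with 10% Fetal Clone I serum at 37 °C, 5% CO2, then seeded in 96-well plates and allowed to adhere overnight. Exposed 2 days to compound (0–3000 µM, pH 7–7.5, in complete medium). Viability read by MTS (2 h, 490 nm), expressed as percent of untreated control. IC50 taken by regression of viability vs concentration.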

V79 [3] = assay: Glutathione peroxidase activity in V79 cells at 20 uM expressed as fold induction of GPx activity to control value; format: cell-based; outline: as §1

Compound	Fold induction (V79 [1])	IC50 (V79 [2])	Fold induction (V79 [3])
CC1N[C@@H](C(=O)O)C[Se]1 (some centres undefined)	1.3	160 µM	–
O=[Se](O)O [SODIUM SELENITE]	–	17 µM	–
O=C(O)[C@@H]1C[Se]CN1	5.9	317 µM	–
C[Se]C[C@H](N)C(=O)O [METHYLSELENOCYSTEINE]	1.5	472 µM	–
N#C[Se]Cc1ccc(C[Se]C#N)cc1	–	12 µM	1.5
O=[Se](=O)(O)O [SODIUM SELENATE]	1.9	292 µM	–
CC1N[C@H](C(=O)O)C[Se]1 (some centres undefined)	2.1	79 µM	–
O=C1N[C@@H](C(=O)O)C[Se]1	1.4	> 3000 µM	–
C[Se]CC[C@H](N)C(=O)O [SELENOMETHIONINE]	1.8	267 µM	–
O=C1N[C@H](C(=O)O)C[Se]1	4.6	451 µM	–

Source: ChEMBL document CHEMBL1145854, “Characteristics of selenazolidine prodrugs of selenocysteine: toxicity and glutathione peroxidase induction in V79 cells” (J Med Chem, 2003)
